Results gathered from unrelated publications.
Each line is one published result; the experiments were not run side by side.
Target: Macrophage-stimulating protein receptor (MST1R, Homo sapiens, UniProt Q04912)

Structure (SMILES)	read-out	method	tested at	remaining binding [%]
O=C(NCCCN1CCOCC1)c1ccc(Nc2nccc(-c3cc4ccccc4s3)n2)cc1	binding	competition with immobilised ligand	1 µM	100
C[C@@H]1CN(c2cc(-c3n[nH]c4ccc(OC5(C)CC5)cc34)ncn2)C[C@H](C)O1	cell-free assay	competition with immobilised ligand	0.1 µM	100
O=C(c1ccc(Nc2nccc(-c3cc4ccccc4s3)n2)cc1)N1CCC(N2CCCC2)CC1	binding	competition with immobilised ligand	1 µM	88
CCN1CCN(Cc2ccc(C(=O)Nc3ccc(C)c(Oc4ccc5c(c4)CC(=O)N5)c3)cc2C(F)(F)F)CC1	binding	competition with immobilised ligand	1 µM	88
O=C(NCC1CCOCC1)c1n[nH]cc1NC(=O)c1c(F)cccc1F	binding	competition with immobilised ligand	1 µM	100
N[C@H]1CCN(c2nccc(-c3cnn4ncccc34)n2)C1	binding	–	1 µM	82
C[C@@H](c1ccc(-n2cnc3c(N)ncnc32)cc1)N1CCc2nn(C)c(Cc3ccccc3)c2C1=O	binding	competition with immobilised ligand	0.1 µM	83
O=C(NCCCN1CCOCC1)c1ccc(Nc2ncc(Cl)c(-c3ccc(Cl)s3)n2)cc1	binding	competition with immobilised ligand	1 µM	67
NS(=O)(=O)c1cc(NC(=O)Cc2ccccc2)ccc1Oc1cccc(Cl)c1	cell-free assay	competition with immobilised ligand	1 µM	97
COc1ccnn2ncc(-c3ccnc(N(C)C)n3)c12	binding	–	1 µM	100
CS(=O)(=O)c1cc(C2(NC(=O)c3cncc4c3cnn4-c3ccc(F)cc3)CC2)ccn1	cell-free assay	competition with immobilised ligand	1 µM	83
CC1CCCN1c1nccc(-c2cnn3ncccc23)n1 (stereo not drawn)	binding	–	1 µM	100
COc1ncc2cc3ccccc3nc2c1C#N	cell-free assay	competition with immobilised ligand	5 µM	100
O=C(O)[C@H]1[C@H](Cn2nnc3ccccc3c2=O)CC[C@@H]1C(=O)c1ccc(OCCC2CCOCC2)cc1	cell-free assay	competition with immobilised ligand	1 µM	96
Cc1cnn2ncc(-c3ccnc(N(C)C)n3)c2c1	binding	–	1 µM	71
Nc1ncc2c(n1)-c1c([nH]c3ccc(C#CC4CC4)cc13)CCCC2	binding	competition with immobilised ligand	1 µM	100
CN(c1nccc(-c2cnn3ncccc23)n1)C1CC1	binding	–	1 µM	100
O=C(Nc1cccnn1)N1CC(C/C=C/c2cncc(Oc3ccc(C(F)(F)F)cn3)n2)C1	cell-free assay	competition with immobilised ligand	1 µM	100
C[C@H]1CCN(c2nccc(-c3cnn4ncccc34)n2)C1	binding	–	1 µM	93
COc1cnc(Nc2cccc(S(N)(=O)=O)c2)nc1N1CCN(c2ccccc2)C(=O)C1	binding	competition with immobilised ligand	1 µM	100
Cc1c[nH]c2nccc(Oc3c(F)cc(Nc4cc(Cl)nc(N)n4)cc3F)c12	cell-free assay	competition with immobilised ligand	0.1 µM	74
